Calls of active or inactive are those of the source. The calls are words filed in the database; no cut-off is given here.
What was measured:
[1] = system: Rattus norvegicus; assay: Antidepressant activity in Sprague-Dawley rat assessed as reduction of immobility time at 56.6 mg/kg, ip measured up to 6 mins by forced swim test; assay type: functional, organism-based
[2] = biological target: Metabotropic glutamate receptor 3 (Rattus norvegicus) (UniProt P31422); assay: Negative allosteric modulation of rat mGlu3 receptor assessed as amplitude response at 30 uM relative to glutamate
Sequence of Metabotropic glutamate receptor 3 (Rattus norvegicus) (P31422 23-879 limits assumed): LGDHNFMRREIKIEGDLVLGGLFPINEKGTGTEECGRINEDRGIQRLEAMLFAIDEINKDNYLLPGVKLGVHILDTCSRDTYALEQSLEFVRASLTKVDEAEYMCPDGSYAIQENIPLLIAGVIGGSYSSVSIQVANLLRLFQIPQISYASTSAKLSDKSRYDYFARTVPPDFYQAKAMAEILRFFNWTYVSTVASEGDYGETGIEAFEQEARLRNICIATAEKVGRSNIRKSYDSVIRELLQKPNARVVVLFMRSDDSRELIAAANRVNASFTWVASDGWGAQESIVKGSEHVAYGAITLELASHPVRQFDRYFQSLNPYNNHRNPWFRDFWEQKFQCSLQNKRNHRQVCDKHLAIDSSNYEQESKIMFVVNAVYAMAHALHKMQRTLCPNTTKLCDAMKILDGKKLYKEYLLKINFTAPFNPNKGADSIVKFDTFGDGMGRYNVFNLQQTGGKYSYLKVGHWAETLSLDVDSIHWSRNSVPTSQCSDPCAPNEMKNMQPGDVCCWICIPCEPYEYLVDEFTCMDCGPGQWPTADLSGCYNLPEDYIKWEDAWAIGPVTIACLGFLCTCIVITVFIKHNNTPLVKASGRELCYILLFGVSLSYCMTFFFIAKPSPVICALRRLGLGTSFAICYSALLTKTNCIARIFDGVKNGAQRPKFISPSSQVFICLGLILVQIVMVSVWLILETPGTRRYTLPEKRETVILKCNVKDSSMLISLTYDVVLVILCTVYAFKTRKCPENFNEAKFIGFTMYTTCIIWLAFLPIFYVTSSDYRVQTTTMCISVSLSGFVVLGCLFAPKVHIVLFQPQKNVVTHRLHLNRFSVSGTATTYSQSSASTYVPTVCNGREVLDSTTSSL
In short: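 Calcium mobilization in cell line stably expressing rat mGlu3 with promiscuous Gα15; fluorescence read-out; amplitude of glutamate response with 30 μM test compound expressed as percentage of maximal response (100 μM glutamate); average of n = 3.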

[3] = Oral bioavailability in rat at 3 mg/kg; assay type: ADME, organism-based; conditions: in vivo
[4] = biological target: Cytochrome P450 2C9 (Homo sapiens, UniProt P11712); assay: Inhibition of CYP2C9 in human liver microsomes by cocktail assay; assay type: ADME
Sequence of Cytochrome P450 2C9 (P11712 whole entry, canonical isoform): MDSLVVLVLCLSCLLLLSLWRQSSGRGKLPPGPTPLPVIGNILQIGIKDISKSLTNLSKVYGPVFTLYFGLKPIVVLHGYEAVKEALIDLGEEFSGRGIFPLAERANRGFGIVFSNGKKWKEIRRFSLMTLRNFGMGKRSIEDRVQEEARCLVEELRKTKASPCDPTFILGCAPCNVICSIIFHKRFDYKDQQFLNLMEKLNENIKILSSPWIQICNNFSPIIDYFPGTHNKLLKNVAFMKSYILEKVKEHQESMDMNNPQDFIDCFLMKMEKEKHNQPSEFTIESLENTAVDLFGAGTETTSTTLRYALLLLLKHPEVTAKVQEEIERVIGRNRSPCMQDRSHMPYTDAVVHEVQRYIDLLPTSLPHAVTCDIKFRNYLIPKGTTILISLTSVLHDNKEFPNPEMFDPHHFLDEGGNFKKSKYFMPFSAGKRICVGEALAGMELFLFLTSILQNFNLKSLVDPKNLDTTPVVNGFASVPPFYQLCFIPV
In short: (§1)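 Human liver microsome cocktail incubation with probe substrates for four P450s; inhibition of each isoform measured.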

[5] = system: Plasma; assay: Fraction unbound in rat plasma; assay type: ADME, cell-free
[6] = system: Mus musculus; assay: Anxiolytic activity in CD1 mouse assessed as inhibition of marble burying behavior at 56.6 mg/kg, ip after 30 mins; assay type: functional, organism-based
[7] = Cmax in rat at 10 mg/kg, ip; assay type: ADME, organism-based; set-up: dose 10 mg/kg, route intraperitoneal; conditions: in vivo
[8] = system: MDCK; assay: Apparent permeability from apical to basolateral side in MDCK cells expressing human MDR1 gene; assay type: ADME, cell-based, Canis lupus familiaris; conditions: dog
In short: (§2)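 Permeability and P-gp efflux measured in MDCK cells transfected with human MDR1 gene.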

[9] = biological target: Metabotropic glutamate receptor 3 (Rattus norvegicus, UniProt P31422); assay: Negative allosteric modulation of rat mGlu3 receptor assessed as calcium mobilization by cell based fluorescence assay; assay type: functional
In short: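 Cell line stably expressing rat mGlu3 with the promiscuous G-protein Gα15. Calcium mobilization with fluorescence read-out, inhibition of the glutamate response. Full concentration-response curves, top concentration 30 μM. % Glu Max is the response with 30 μM test compound as a percentage of the maximal response to 100 μM glutamate. Values averaged over n-3.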

[10] = system: MDCK; assay: Apparent permeability from basolateral to apical side in MDCK cells expressing human MDR1 gene; assay type: ADME, cell-based, Canis lupus familiaris; conditions: dog; in short: as §2
[11] = biological target: Metabotropic glutamate receptor 2 (Rattus norvegicus) (UniProt P31421); assay: Negative allosteric modulation of rat mGlu2 receptor assessed as calcium mobilization at 30 uM by cell based fluorescence assay; assay type: functional
Sequence of Metabotropic glutamate receptor 2 (Rattus norvegicus) (P31421 19-872 limits assumed): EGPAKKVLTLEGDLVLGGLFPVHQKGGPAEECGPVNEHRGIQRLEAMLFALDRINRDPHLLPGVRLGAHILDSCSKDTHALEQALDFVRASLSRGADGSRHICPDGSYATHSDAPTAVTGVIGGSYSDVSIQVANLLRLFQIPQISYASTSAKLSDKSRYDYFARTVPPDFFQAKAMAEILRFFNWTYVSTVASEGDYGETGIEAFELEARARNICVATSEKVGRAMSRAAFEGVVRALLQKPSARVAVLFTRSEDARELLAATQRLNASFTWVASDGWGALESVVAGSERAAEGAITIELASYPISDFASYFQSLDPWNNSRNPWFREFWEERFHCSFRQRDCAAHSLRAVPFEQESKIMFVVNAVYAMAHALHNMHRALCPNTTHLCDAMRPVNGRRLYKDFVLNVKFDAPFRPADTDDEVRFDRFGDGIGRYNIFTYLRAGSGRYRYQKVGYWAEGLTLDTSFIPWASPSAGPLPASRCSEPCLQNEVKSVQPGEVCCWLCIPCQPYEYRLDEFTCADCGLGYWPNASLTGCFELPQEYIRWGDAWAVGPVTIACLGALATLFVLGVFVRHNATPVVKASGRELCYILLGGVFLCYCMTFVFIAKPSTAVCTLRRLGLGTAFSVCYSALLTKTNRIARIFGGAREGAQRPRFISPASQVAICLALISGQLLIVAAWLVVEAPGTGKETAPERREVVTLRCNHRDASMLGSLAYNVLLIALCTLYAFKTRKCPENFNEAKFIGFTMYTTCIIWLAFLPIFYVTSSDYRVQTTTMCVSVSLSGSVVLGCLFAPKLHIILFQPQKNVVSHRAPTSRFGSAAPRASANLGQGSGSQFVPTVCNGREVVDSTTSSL
In short: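 Rat mGlu2 calcium mobilization assay with fluorescence read-out; full concentration-response curve analysis up to 30 μM top concentration.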

[12] = Half life in rat at 0.2 mg/kg, iv administered as cassette dose; assay type: ADME, organism-based; conditions: in vivo
[13] = Volume of distribution at steady state in rat at 0.2 mg/kg, iv administered as cassette dose; assay type: ADME, organism-based; conditions: in vivo, read-out: Vdss
[14] = system: Brain; assay: Fraction unbound in rat brain; assay type: ADME, tissue-based
[15] = biological target: Cytochrome P450 2D6 (Homo sapiens, UniProt P10635); assay: Inhibition of CYP2D6 in human liver microsomes by cocktail assay; assay type: ADME; in short: as §1
Sequence of Cytochrome P450 2D6 (P10635 whole entry): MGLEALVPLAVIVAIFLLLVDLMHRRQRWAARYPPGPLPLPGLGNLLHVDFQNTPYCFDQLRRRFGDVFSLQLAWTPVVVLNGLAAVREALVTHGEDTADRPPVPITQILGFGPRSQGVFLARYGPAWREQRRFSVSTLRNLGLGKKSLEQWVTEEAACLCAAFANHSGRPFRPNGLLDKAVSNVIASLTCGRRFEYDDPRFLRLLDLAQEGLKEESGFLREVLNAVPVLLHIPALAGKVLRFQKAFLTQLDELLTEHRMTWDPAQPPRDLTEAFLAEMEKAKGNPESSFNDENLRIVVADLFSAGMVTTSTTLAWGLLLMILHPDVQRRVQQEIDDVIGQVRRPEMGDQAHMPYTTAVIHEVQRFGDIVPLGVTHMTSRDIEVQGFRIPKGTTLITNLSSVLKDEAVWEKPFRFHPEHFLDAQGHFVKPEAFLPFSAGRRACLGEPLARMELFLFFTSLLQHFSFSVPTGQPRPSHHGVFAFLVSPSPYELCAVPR

[16] = in vivo; conditions: rat, ip, 10 mg/kg
[17] = Volume of distribution at steady state in rat at 1 mg/kg, iv and 3 mg/kg, po; assay type: ADME, organism-based; conditions: in vivo, read-out: Vdss
In short: (§3)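 Rat IV PK, n = 2, 1.0 mg/kg as solution in 10% EtOH, 50% PEG 400, 40% saline (1 mg/mL); oral arm 3.0 mg/kg as fine microsuspension in 0.1% Tween 80 and 0.5% methyl cellulose in H2O (0.3 mg/mL).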

[18] = biological target: T1, Cytochrome P450 1A2 (Homo sapiens, UniProt P05177); assay: Inhibition of CYP1A2 in human liver microsomes by cocktail assay; assay type: ADME
T1 sequence (P05177 whole entry): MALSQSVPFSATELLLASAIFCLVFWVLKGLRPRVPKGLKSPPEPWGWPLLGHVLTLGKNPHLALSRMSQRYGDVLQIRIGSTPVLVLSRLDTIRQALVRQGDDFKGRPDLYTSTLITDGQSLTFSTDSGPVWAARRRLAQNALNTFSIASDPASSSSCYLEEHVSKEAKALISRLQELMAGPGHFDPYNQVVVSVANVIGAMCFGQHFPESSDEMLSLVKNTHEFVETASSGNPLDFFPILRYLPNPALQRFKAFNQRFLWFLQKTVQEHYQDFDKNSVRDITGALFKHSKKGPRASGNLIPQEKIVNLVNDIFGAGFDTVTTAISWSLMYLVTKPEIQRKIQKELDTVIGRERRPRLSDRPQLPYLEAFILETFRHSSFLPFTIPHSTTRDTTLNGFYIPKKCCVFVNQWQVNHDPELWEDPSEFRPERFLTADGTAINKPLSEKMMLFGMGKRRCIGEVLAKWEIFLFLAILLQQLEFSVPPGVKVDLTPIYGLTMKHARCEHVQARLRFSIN

[19] = AUC (0 to infinity) in rat at 10 mg/kg, ip; assay type: ADME, organism-based; set-up: dose 10 mg/kg, time infinity, route intraperitoneal; conditions: in vivo
[20] = AUC (0 to infinity) in mouse at 10 mg/kg, ip; assay type: ADME, organism-based; set-up: dose 10 mg/kg, time infinity, route intraperitoneal; conditions: in vivo
[21] = in vivo; conditions: mouse, ip, 10 mg/kg
[22] = Plasma concentration in mouse at 10 mg/kg, ip after 30 mins; assay type: ADME, organism-based
In short: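 Single time-point tissue distribution in mice. Dosed IP as a fine microsuspension in 0.1% Tween 80 and 0.5% methyl cellulose in H2O (1 mg/mL). Plasma and brain were sampled 30 min post dose, n = 3.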

[23] = biological target: 5-hydroxytryptamine receptor 2B (Homo sapiens) (UniProt P41595); assay: Antagonist activity at 5HT2B receptor (unknown origin) up to 10 uM
Sequence of 5-hydroxytryptamine receptor 2B (Homo sapiens) (P41595 whole entry): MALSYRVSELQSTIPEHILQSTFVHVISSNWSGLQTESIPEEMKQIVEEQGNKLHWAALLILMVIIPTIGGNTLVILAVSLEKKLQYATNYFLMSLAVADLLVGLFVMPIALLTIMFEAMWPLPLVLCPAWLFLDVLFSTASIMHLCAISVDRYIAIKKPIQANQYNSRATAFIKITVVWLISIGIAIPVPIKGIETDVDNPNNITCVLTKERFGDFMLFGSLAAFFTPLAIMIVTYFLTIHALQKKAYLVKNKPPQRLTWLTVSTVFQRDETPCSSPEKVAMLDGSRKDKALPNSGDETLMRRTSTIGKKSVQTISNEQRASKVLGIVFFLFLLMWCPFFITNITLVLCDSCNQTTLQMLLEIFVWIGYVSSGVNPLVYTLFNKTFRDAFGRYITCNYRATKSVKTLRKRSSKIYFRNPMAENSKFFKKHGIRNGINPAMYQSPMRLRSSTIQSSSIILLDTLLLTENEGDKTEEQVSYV

[24] = biological target: 5-hydroxytryptamine receptor 2B (Homo sapiens) (UniProt P41595); assay: Agonist activity at 5HT2B receptor (unknown origin) up to 10 uM
[25] = biological target: 5-hydroxytryptamine receptor 2B (Homo sapiens) (UniProt P41595); assay: Binding affinity to 5HT2B receptor (unknown origin) at 10 uM by radioligand binding assay
[26] = biological target: Metabotropic glutamate receptor 5 (Rattus norvegicus, UniProt P31424); assay: Modulation of rat mGlu5 receptor assessed as calcium mobilization by cell based fluorescence assay; assay type: functional
Sequence of Metabotropic glutamate receptor 5 (P31424 whole entry): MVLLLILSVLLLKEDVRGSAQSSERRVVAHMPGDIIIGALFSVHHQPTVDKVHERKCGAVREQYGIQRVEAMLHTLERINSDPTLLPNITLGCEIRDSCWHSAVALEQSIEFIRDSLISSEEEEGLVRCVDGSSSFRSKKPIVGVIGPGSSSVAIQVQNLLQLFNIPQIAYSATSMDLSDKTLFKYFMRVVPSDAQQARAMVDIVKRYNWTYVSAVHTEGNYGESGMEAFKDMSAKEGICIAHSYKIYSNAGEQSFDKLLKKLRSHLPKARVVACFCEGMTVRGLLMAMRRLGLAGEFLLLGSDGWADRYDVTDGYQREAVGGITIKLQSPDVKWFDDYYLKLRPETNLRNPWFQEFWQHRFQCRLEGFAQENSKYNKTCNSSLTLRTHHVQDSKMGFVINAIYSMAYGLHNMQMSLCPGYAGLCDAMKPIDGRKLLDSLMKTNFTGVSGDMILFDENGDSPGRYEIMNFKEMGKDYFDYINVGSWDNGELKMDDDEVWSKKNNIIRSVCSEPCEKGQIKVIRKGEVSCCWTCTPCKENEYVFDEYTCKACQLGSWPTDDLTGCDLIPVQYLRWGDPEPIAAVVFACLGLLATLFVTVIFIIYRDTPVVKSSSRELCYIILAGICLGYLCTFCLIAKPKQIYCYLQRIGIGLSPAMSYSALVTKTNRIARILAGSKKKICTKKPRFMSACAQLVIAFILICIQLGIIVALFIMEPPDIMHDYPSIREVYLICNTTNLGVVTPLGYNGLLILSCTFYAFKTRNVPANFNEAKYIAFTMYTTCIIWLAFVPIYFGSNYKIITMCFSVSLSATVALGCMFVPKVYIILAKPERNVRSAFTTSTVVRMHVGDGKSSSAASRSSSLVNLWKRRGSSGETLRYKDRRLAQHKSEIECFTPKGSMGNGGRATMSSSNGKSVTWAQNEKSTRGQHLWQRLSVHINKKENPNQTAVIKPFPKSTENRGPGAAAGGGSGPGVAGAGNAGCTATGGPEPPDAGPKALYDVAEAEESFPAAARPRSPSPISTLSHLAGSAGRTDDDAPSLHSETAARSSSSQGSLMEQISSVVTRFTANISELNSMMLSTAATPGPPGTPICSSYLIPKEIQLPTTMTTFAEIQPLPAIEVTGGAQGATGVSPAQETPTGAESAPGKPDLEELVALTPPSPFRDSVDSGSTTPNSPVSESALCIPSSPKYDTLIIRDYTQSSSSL
In short: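 Calcium mobilization assay with fluorescence read-out in cells expressing mGlu5; full concentration-response curves; % Glu Max is the amplitude of response with 30 μM test compound as a percentage of the maximal response to 100 μM glutamate; values averaged over n-3.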

[27] = system: Mus musculus; assay: Anxiolytic activity in ip dosed CD1 mouse assessed as inhibition of marble burying behavior after 30 mins; assay type: functional, organism-based
[28] = Plasma clearance in rat at 0.2 mg/kg, iv administered as cassette dose; assay type: ADME, organism-based
[29] = system: Rattus norvegicus; assay: Half life in rat at 1 mg/kg, iv and 3 mg/kg, po; assay type: ADME, organism-based; conditions: in vivo; in short: as §3
[30] = biological target: Cytochrome P450 3A4 (Homo sapiens, UniProt P08684); assay: Inhibition of CYP3A4 in human liver microsomes by cocktail assay; assay type: ADME; in short: as §1
Sequence of Cytochrome P450 3A4 (P08684 whole entry): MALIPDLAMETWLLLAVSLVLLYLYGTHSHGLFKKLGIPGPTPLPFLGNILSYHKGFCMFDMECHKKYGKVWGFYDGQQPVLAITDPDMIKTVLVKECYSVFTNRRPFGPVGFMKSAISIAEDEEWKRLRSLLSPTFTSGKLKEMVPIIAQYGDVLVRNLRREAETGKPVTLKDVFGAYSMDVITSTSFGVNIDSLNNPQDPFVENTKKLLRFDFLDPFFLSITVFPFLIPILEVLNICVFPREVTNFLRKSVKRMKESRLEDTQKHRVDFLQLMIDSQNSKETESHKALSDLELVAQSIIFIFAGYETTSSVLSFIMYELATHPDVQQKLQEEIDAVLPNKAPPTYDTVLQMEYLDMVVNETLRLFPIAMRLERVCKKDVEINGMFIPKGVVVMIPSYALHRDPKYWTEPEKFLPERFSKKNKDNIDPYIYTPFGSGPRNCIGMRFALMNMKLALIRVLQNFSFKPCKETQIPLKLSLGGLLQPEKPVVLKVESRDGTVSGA

[31] = Cmax in mouse at 10 mg/kg, ip; assay type: ADME, organism-based; set-up: dose 10 mg/kg, route intraperitoneal; conditions: in vivo
[32] = system: Brain; assay: Fraction unbound in mouse brain; assay type: ADME, tissue-based
[33] = system: Plasma; assay: Fraction unbound in mouse plasma; assay type: ADME, cell-free
[34] = Plasma clearance in rat at 1 mg/kg, iv and 3 mg/kg, po; assay type: ADME, organism-based
In short: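 Rat PK, n = 2 each route. IV: 1.0 mg/kg as solution in 10% EtOH, 50% PEG 400, 40% saline (1 mg/mL). Oral: 3.0 mg/kg as fine microsuspension in 0.1% Tween 80 and 0.5% methyl cellulose in H2O (0.3 mg/mL). Plasma clearance and bioavailability derived from plasma levels.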

With `C[C@@H]1CN(c2cccnc2F)C(=O)c2cc(COc3ccc(Cl)cn3)nn21` the Activity [1] was “Active”, the Activity [2] was 1.71% and the bioavailability [3] was 60%. The IC50 [4] was 25.6 µM, the Fu [5] was 0.083 and the inhibition [6] was “Active”. For the same compound, the Cmax [7] was 4.57 µM, the Papp [8] was 45 ×10⁻⁶ cm/s and the IC50 [9] was 0.392 µM. For the same compound, the Papp [10] was 49.9 ×10⁻⁶ cm/s, the Activity [11] was “inactive” and the half-life [12] was 42 min. The Vd [13] was 1.6 L/kg, the Fu [14] was 0.052 and the IC50 [15] was over 30 µM. The Tmax [16] was 12.3 min, the Vd [17] was 1.4 L/kg and the IC50 [18] was over 30 µM. The AUC(0-inf) [19] was 11.5 µM·h, the AUC(0-inf) [20] was 7.26 µM·h and the Tmax [21] was 30 min. The concentration at 0.5 h [22] was 2.29 µM, the Activity [23] was “Active” and the Activity [24] was “inactive”. The inhibition [25] was 65%, the EC50 [26] was over 30 µM and the inhibition [27] was “Dose-dependent effect”. The clearance [28] was 37 mL/min/kg, the t1/2 [29] was 49 min and the IC50 [30] was over 30 µM. The Cmax [31] was 4.48 µM, the Fu [32] was 0.035 and the Fu [33] was 0.163. It also gave a clearance [34] of 30 mL/min/kg.
